pEC50: −log10 of the molar value. The source made the active and inactive calls. No cut-off for these calls is given here. Starred links: 1 amine or outer side, 2 acyl side, 3 side chain; linkers in the order of their positions; H or OH if unused. Positions of bridges follow the written chain, without caps; N, C: chain ends. Residues, ends and D or L forms follow the SMILES beside them. *: point of attachment. Propanoyl(3,3-Ph2) = O=C(CC(c1ccccc1)c1ccccc1)*; X1 = CCCCCCCCCCCCCCCC(=O)NCCOCCOCCN*; mXylylene = c1cc(C[*:1])cc(C[*:2])c1

A short description of data set [1]: Half life in cynomolgus monkey. It counts as ADME, organism-based, Macaca fascicularis. The following applies: in vivo.
Data set [2] relates to Mus musculus. As to the kind of experiment: Decrease in serum iron level in C57BL/6 mouse at 100 nmol, sc after 24 hrs by colorimetric analysis. The data set is classed as functional, organism-based. In a few lines: (§1)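 C57BL/6 mice on NIH 31 diet (iron 336 mg/kg). Single subcutaneous injection of 50, 100 or 200 nmoles peptide in 100 μL PBS; controls received PBS alone. Killed at 24 h, serum from cardiac blood. Serum iron by colorimetric assay (microplate, 50 μL serum). Percent decrease versus mean of PBS-injected mice.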

The next data set concerns Plasma. The data set is described as follows: Metabolic stability in mouse plasma at 25 uM by LC/MS analysis. It counts as ADME, cell-free. The method, boiled down: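 Peptide from 10 mM DMSO stock added to fresh mouse plasma (final 25 μM), incubated at 37 °C. Samples (10 μL) taken at time-points and diluted into DMSO/ACN 1:1 with 0.1% TFA. Centrifuged 13000 rpm, 10 min. Supernatant analysed by triple-quadrupole LC/MS with NM4A-Me peptide as internal standard.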

Another data set deals with T1, Ferroportin (Homo sapiens, UniProt Q9NP59).
T1 sequence (Q9NP59 whole entry): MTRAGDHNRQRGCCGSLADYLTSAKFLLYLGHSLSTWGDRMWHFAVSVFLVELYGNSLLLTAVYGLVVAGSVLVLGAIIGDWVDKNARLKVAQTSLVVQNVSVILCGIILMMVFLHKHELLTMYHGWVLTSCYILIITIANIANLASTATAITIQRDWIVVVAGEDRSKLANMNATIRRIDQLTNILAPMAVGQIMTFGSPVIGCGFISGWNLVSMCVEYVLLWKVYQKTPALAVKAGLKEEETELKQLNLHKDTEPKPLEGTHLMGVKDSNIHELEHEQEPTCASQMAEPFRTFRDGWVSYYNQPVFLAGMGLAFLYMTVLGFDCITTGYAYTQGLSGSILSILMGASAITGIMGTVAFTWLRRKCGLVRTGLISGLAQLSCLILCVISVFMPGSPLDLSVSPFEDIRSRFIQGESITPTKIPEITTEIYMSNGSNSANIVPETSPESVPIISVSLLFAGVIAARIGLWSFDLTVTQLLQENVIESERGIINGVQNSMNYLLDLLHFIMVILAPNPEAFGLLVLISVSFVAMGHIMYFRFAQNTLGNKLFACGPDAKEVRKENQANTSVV
As to the kind of experiment: Agonist activity at GFP-fused human FPN transfected in HEK293 cells assessed as protein degradation after 24 hrs by flow cytometric analysis. The data set is classed as cell-based. The method, boiled down: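 HEK293:TREX-Fpn-GFP cells (human ferroportin-GFP, doxycycline-inducible) plated on poly-D-lysine with 20 μM FAC, induced with 500 ng/mL doxycycline for 24 h, washed, then peptide-treated 24 h. Green fluorescence read by flow cytometry at 1 × 10^6 cells/mL, gated against uninduced cells. Activity expressed as fraction of hep25: 1 − [(Fx − Fhep25)/(Funtreated − Fhep25)]. 3–6 independent repeats.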
On the technique in general: Flow cytometry measures light scatter and fluorescence of single cells or particles in a stream.

For data set [3], the system named is Mus musculus. As to the kind of experiment: Decrease in serum iron level in C57BL/6 mouse at 50 to 100 nmol, sc after 24 hrs by colorimetric analysis. It counts as functional, organism-based. As to conditions: in the assay text read “50 to 200 nmol” for “50 to 100 nmol”. The method, boiled down: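 C57BL/6 mice on NIH 31 diet (iron 336 mg/kg) received 50, 100 or 200 nmoles peptide in 100 μL PBS sc, or PBS alone. Killed at 24 h, serum from cardiac puncture. Serum iron measured by microplate colorimetric assay using 50 μL serum. Reported as % decrease versus mean of PBS-injected mice.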

Data set [4] relates to Mus musculus. The data set is described as follows: Decrease in serum iron level in C57BL/6 mouse at 50 to 200 nmol, sc after 24 hrs by colorimetric analysis. The data set is classed as functional, organism-based. In a few lines: as §1
Data set [5] concerns Mus musculus. The data set is described as follows: Decrease in serum iron level in C57BL/6 mouse at 50 nmol, sc after 24 hrs by colorimetric analysis. It counts as functional, organism-based. The method, boiled down: as §1

The half-life is how long it takes for the measured level to halve. With `CC[C@H](C)[C@@H]1NC(=O)[C@@H](NC(=O)[C@@H](NC(=O)[C@@H]2CCCN2C(=O)[C@H](Cc2ccccc2)NC(=O)[C@H](Cc2c[nH]cn2)NC(=O)[C@@H](NC(=O)[C@@H](N)CC(=O)O)[C@@H](C)O)[C@@H](C)CC)CSSC[C@@H](C(=O)N[C@@H](CCCCN)C(=O)N[C@H](C(=O)O)[C@@H](C)O)NC(=O)[C@@H]2CSSC[C@@H]3NC(=O)[C@@H]4CSSC[C@H](NC(=O)[C@H](Cc5ccccc5)NC1=O)C(=O)N[C@@H](CSSC[C@H](NC(=O)[C@H](CCCCN)NC(=O)[C@H](CO)NC(=O)[C@H](CCCNC(=N)N)NC(=O)[C@H](Cc1c[nH]cn1)NC3=O)C(=O)NCC(=O)N[C@@H](CCSC)C(=O)N2)C(=O)NCC(=O)N4`, in data set [1], the half-life is less than 2.5 min.
For `CCCCCCCCCCCCCCCCNC(=O)CN(CC(N)=O)C(=O)CCCCCNC(=O)C[C@H](Cc1ccccc1)NC(=O)[C@H](CCCNC(=N)N)NC(=O)[C@H](CS)NC(=O)[C@H](CCCNC(=N)N)NC(=O)C[C@@H]1CCCN1C(=O)[C@@H](NC(=O)[C@H](Cc1c[nH]cn1)NC(=O)[C@@H](NC(=O)CNCC(=O)O)[C@@H](C)O)C(c1ccccc1)c1ccccc1`, the outcome with Mus musculus [2] was Active. Besides, the Stability entry in the data set on Plasma is reported as “Stable”.
The term pEC50 denotes −log10 of the EC50, conventionally taken in molar units. As for `CCCCCCCCCCCCCCCCNC(=O)CN(CC(N)=O)C(=O)CCCCCNC(=O)[C@@H]1CSCc2cccc(c2)CSC[C@H](NC(C)=O)C(=O)N[C@@H](C(c2ccccc2)c2ccccc2)C(=O)N2CCC[C@H]2C(=O)N[C@@H](CCCNC(=N)N)C(=O)N[C@@H](CS)C(=O)N[C@@H](CCCNC(=N)N)C(=O)N[C@@H](Cc2ccccc2)C(=O)N1`, the pEC50 on Ferroportin was 7.35. For the same compound, the result in the data set with Mus musculus [3] was inactive.
`N=C(N)NCCC[C@@H]1NC(=O)[C@@H](NC(=O)CC(c2ccccc2)c2ccccc2)CSCc2cccc(c2)CSC[C@@H](C(N)=O)NC(=O)[C@H](Cc2ccccc2)NC(=O)[C@H](CCCNC(=N)N)NC(=O)[C@H](CS)NC1=O` ({Propanoyl(3,3-Ph2)}-CRCRFC-NH2; linker 1-6 via mXylylene): at Ferroportin, the pEC50 is 6.98. Further, the result with Mus musculus [4] was inactive.
On to `CCCCCCCCCCCCCCCC(=O)NCCOCCOCCNC(=O)[C@@H]1CSCc2cccc(c2)CSC[C@H](NC(=O)CC(c2ccccc2)c2ccccc2)C(=O)N[C@@H](CCCNC(=N)N)C(=O)N[C@@H](CS)C(=O)N[C@@H](CCCNC(=N)N)C(=O)N[C@@H](Cc2ccccc2)C(=O)N1` ({Propanoyl(3,3-Ph2)}-CRCRFC-X1; linker 1-6 via mXylylene), for which the pEC50 on Ferroportin is 7.28. Also, the result in the data set on Mus musculus [5] was inactive. Further, the Stability result with Plasma is “Stable”.

(Values after ChEMBL document CHEMBL3621052, “Small cyclic agonists of iron regulatory hormone hepcidin” (Bioorg Med Chem Lett, 2015).)
